Reference: paper PMC3355950 (The Journal of Neuroscience, 2012)

Key:
Type in all cases: cell-based
[1] = biological target: GluN1/GluN2B L783F+F784V (Rattus norvegicus, UniProt P35439+Q00960, F784V/L783F); test: Two-electrode voltage-clamp recordings, Xenopus oocytes
[2] = biological target: GluN1/GluN2A V783A (Rattus norvegicus, UniProt P35439+Q00959, V783A); test: as above; conditions: 100 μM glutamate + 3 μM glycine
[3] = biological target: GluN1/GluN2B F784V (Rattus norvegicus, UniProt P35439+Q00960, F784V); test: as above
Chain of GluN1/GluN2B F784V (Q00960 27-1482 F784V, other chains not shown): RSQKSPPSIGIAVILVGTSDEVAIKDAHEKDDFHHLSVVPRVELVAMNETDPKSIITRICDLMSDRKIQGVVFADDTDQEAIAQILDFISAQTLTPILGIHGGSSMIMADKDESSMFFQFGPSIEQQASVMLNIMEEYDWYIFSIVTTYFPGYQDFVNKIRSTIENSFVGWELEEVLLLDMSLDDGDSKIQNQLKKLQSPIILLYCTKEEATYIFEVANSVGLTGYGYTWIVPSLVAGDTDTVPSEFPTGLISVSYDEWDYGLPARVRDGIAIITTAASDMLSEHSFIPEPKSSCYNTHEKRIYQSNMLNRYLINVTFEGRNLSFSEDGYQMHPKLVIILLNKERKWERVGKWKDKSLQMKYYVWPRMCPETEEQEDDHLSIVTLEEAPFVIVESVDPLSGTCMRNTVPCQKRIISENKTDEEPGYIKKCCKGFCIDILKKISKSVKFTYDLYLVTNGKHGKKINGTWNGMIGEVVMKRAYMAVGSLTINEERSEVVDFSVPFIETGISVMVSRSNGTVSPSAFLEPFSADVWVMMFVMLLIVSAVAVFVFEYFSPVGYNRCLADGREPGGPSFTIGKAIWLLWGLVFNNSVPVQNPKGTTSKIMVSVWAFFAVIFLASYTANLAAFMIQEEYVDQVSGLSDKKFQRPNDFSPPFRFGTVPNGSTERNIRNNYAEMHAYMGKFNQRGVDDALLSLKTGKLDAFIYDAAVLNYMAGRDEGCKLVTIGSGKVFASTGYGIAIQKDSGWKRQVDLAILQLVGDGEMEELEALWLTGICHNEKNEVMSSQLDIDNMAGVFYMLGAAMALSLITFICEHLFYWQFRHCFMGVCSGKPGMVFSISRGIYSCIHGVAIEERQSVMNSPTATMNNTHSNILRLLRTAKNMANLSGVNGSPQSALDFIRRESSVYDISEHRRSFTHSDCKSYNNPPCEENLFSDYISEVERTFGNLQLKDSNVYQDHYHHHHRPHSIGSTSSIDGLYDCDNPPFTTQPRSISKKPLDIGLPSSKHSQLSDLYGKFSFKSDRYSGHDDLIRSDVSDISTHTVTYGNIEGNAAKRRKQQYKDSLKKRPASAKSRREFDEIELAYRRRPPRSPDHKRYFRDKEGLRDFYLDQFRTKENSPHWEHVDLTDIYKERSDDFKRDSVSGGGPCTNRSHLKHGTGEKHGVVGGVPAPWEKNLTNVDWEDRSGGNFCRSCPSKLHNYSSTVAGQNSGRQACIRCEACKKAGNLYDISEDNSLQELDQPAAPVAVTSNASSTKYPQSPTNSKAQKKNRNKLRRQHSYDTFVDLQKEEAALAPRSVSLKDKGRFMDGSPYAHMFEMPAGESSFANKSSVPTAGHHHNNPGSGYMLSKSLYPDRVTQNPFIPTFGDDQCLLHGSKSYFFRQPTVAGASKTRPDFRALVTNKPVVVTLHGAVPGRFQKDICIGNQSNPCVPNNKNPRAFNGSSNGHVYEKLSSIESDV

[4] = biological target: GluN1/2A-(2D S1) (Rattus norvegicus, UniProt P35439+Q00959, A414R/D421P/DELINS438-452SQLNRTHSPPPDAPRPE/E427G/I408V/I422A/K454R/K466R/K472G/L425I/N404Q/N432D/N490D/N491G/R469H/S407T/S468A/S538A/T426S/T433S/T474S/V409A/V430I/V471I/V489I/V501F/V506D/V509I/V521I); test: Two-electrode voltage-clamp recordings, Xenopus oocytes; conditions: 100 μM glutamate + 3 μM glycine
Procedure, shortened: (§1)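 cRNA from linearized constructs injected into female Xenopus laevis oocytes. Two-electrode voltage clamp done 3–4 d later at 23°C, holding at −40 mV, in 90 NaCl, 1 KCl, 10 HEPES, 0.5 BaCl₂, 0.01 EDTA (mM), pH 7.4. […] Max inhibition is (control − residual at saturating compound)/control.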

[5] = biological target: GluN1/GluN2A V783S (Rattus norvegicus, UniProt P35439+Q00959, V783S); test: Two-electrode voltage-clamp recordings, Xenopus oocytes; conditions: 100 μM glutamate + 3 μM glycine
[6] = biological target: GluN1/GluN2A G786D (Rattus norvegicus, UniProt P35439+Q00959, G786D); test: as above; conditions: 100 μM glutamate + 3 μM glycine
[7] = biological target: GluN1/GluN2A L779A (Rattus norvegicus, UniProt P35439+Q00959, L779A); test: as above; conditions: 100 μM glutamate + 3 μM glycine
[8] = biological target: GluN1/2D-(2A S2) (Rattus norvegicus, UniProt P35439+Q62645, A747T/D725Y/D811G/E700D/E740D/H791Q/I813M/K706R/K717R/K766R/K779Y/L705F/L808V/M763K/M815E/P736R/P799Q/Q699H/Q701Y/Q744S/R693K/R737G/R765G/R795P/R818T/S688T/S721N/S728Q/S822T/T686Q/T743V/T783S/V731T/V780I/Y702S/Y733F); test: Two-electrode voltage-clamp recordings, Xenopus oocytes; conditions: 100 μM glutamate + 3 μM glycine
Procedure, shortened: as §1

[9] = biological target: GluN1/GluN2A V783D (Rattus norvegicus, UniProt P35439+Q00959, V783D); test: Two-electrode voltage-clamp recordings, Xenopus oocytes; conditions: 100 μM glutamate + 3 μM glycine
[10] = biological target: GluN1 I519A co-expressed with GluN2A (Rattus norvegicus, UniProt P35439+Q00959, I519A); test: as above; conditions: 100 μM glutamate + 3 μM glycine
[11] = biological target: GluN1/GluN2A V783F (Rattus norvegicus, UniProt P35439+Q00959, V783F); test: as above; conditions: 100 μM glutamate + 3 μM glycine
[12] = biological target: GluN1/GluN2A V783H (Rattus norvegicus, UniProt P35439+Q00959, V783H); test: as above; conditions: 100 μM glutamate + 3 μM glycine
[13] = biological target: GluN1/2A-(2D D2) (Rattus norvegicus, UniProt P35439+Q00959, D675E/D715E/F680L/F708Y/G712R/G740R/H674Q/I755V/K668R/K738M/N696S/Q661T/Q703S/R681K/R692K/R711P/R741K/S677Y/S719Q/T663S/T706V/T722A/V718T/Y676Q/Y700D/Y754K); test: as above; conditions: 100 μM glutamate plus 30 μM glycine
[14] = biological target: T1, GluN1/GluN2A (Rattus norvegicus, UniProt P35439+Q00959); test: as above; conditions: for Schild slope / pA2 (Schild plot): 100 μM glutamate
[15] = biological target: T1, GluN1/GluN2A; test: Whole-cell voltage-clamp recordings, HEK293 cells, rapid solution exchange; conditions: for % fast / τfast / τslow: brief application (10 ms) of 1000 μM glycine
Procedure, shortened: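 HEK293 cells were plated on poly-D-lysine coverslips about 48 h ahead and calcium-phosphate cotransfected with GluN1, GluN2A and GFP (1:1:1). 200 μM D,L-APV and 200 μM 7-chlorokynurenic acid were added after transfection. Whole-cell recording was done about 24 h later at −60 mV and 23°C on lifted cells with piezo-driven theta-glass exchange.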

[16] = 100 μM glutamate + 3 μM glycine
[17] = 100 μM glutamate + 1 μM glycine
[18] = 100 μM glutamate + 30 μM glycine
[19] = 50 μM glutamate, antagonist 0.1 μM
[20] = 50 μM glutamate, antagonist 0.3 μM
[21] = 50 μM glutamate, antagonist 1 μM

Chain of GluN1/GluN2B L783F+F784V (Q00960 27-1482 L783F/F784V, other chains not shown): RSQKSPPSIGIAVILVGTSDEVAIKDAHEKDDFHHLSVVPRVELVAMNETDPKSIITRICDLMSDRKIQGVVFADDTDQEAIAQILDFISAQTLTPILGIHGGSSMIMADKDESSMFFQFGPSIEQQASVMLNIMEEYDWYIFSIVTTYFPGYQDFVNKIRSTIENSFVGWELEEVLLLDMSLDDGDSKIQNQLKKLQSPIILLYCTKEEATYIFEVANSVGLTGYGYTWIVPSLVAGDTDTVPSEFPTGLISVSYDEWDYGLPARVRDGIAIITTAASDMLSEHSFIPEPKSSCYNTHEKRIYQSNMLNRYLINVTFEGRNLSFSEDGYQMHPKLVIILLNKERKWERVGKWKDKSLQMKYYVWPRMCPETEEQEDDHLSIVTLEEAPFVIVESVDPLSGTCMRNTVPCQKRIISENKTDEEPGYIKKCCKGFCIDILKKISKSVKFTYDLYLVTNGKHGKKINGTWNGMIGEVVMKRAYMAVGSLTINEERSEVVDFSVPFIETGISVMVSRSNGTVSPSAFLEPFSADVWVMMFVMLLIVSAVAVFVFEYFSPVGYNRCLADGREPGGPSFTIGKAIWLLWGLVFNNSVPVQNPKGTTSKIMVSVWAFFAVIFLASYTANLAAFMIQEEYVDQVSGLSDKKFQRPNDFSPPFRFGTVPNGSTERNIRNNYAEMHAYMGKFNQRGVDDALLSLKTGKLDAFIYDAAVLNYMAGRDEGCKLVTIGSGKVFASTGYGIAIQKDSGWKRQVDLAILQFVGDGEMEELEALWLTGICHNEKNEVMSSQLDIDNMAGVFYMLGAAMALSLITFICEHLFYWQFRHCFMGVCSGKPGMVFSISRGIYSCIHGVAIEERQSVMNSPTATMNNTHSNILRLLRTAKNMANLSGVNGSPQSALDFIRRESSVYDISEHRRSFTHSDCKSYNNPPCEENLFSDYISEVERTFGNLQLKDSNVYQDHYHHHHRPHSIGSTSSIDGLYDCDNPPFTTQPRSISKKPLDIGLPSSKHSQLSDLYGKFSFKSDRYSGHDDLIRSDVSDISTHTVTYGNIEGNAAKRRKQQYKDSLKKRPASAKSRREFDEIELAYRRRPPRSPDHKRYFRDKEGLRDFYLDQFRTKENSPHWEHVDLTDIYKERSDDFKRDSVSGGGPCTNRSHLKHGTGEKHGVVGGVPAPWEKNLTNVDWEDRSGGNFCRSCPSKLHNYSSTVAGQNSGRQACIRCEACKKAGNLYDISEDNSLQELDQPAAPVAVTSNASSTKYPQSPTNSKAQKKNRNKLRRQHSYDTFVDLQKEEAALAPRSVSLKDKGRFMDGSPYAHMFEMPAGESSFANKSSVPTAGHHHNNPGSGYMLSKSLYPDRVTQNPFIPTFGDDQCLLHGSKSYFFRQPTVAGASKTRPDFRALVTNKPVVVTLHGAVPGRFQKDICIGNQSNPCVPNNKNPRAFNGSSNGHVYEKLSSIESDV

SMILES: O=C(NNC(=O)c1ccc(CNS(=O)(=O)c2ccc(F)c(Cl)c2)cc1)c1ccccc1 [TCN-201, 3-chloro-4-fluoro-N-[(4-[(2-(phenylcarbonyl)hydrazino)carbonyl]phenyl)methyl]-benzenesulfonamide]
- Kb [1]: 437 nM
- TCN-201 activity nH [1, 16]: 1.3
- TCN-201 activity Max. % inhibition [2]: 91 ± 2%
- TCN-201 activity nH [2]: 1.1
- Kb [3]: 1380 nM
- TCN-201 activity nH [3, 16]: 1.2
- TCN-201 activity IC50 [4]: did not affect TCN-201 sensitivity
- TCN-201 activity Max. % inhibition [4]: 97 ± 1%
- TCN-201 activity nH [4]: 1.5
- TCN-201 activity Max. % inhibition [5]: 89 ± 3%
- TCN-201 activity nH [5]: 1.4
- TCN-201 activity Max. % inhibition [6]: 82 ± 3%
- TCN-201 activity nH [6]: 1.7
- TCN-201 activity Max. % inhibition [7]: 88 ± 5%
- TCN-201 activity nH [7]: 1.3
- TCN-201 activity Max. % inhibition [8]: 91 ± 4%
- TCN-201 activity nH [8]: 2.1
- TCN-201 activity Max. % inhibition [9]: 92 ± 2%
- TCN-201 activity nH [9]: 1.2
- TCN-201 activity Max. % inhibition [10]: 80 ± 2%
- TCN-201 activity nH [10]: 1.9
- TCN-201 activity Max. % inhibition [11]: 80 ± 2%
- TCN-201 activity nH [11]: 1.8
- TCN-201 activity Max. % inhibition [12]: 93 ± 4%
- TCN-201 activity nH [12]: 0.9
- Inhibition by 3 μM TCN-201 [13]: some TCN-201 activity was retained
- TCN-201 activity Max. % inhibition [14, 17]: 100 ± 1%
- TCN-201 activity nH [14, 17]: 1.2
- TCN-201 activity nH [14, 16]: 1.5
- TCN-201 activity Max. % inhibition [14, 18]: 73 ± 2%
- TCN-201 activity nH [14, 18]: 2.2
- Schild slope ([14]; agonist D-cycloserine): 0.90
- pA2 (Schild plot) ([14]; agonist D-cycloserine): 7.39
- Schild slope ([14]; agonist D-serine): 0.79
- pA2 (Schild plot) ([14]; agonist D-serine): 7.39
- Schild slope ([14]; agonist glycine): 0.87
- allosteric constant α ([14]; global nonlinear regression of glycine concentration-response data): 0.0025
- Maximal increase in glycine EC50 (1/α) ([14]; implied by α = 0.0025): 400 fold
- τinhibition ([15]; 3 μM TCN-201 in the presence of both glutamate (50 μM) and glycine (10 μM)): 3.4 ± 0.2 s
- τinhibition (time constant for TCN-201 binding) ([15]; 3 μM TCN-201 pre-incubated in the absence of any agonists): 3.5 ± 0.3 s
- τinhibition ([15]; 3 μM TCN-201 pre-incubated with glutamate alone (50 μM)): 1.1 ± 0.1 s
- TCN-201 binding / τinhibition ([15]; 3 μM TCN-201 pre-incubated with glycine alone (10 μM)): Minimal binding
- τweighted for glycine deactivation ([15]; brief (10 ms) 1 mM glycine, 50 μM glutamate, 1 μM TCN-201): 27 ± 2 ms
- % fast [15, 19]: 74 ± 2%
- τfast [15, 19]: 20 ± 1 ms
- τslow [15, 19]: 131 ± 7 ms
- % fast [15, 20]: 82 ± 1%
- τfast [15, 20]: 18 ± 1 ms
- τslow [15, 20]: 123 ± 11 ms
- % fast [15, 21]: 89 ± 2%
- τfast [15, 21]: 16 ± 2 ms
- τslow [15, 21]: 116 ± 19 ms
- τweighted for glycine deactivation vs absence of TCN-201 ([15]; long (5 seconds) 1 mM glycine, 50 μM glutamate): no significant difference
- deactivation time constant, mono-exponential fit (τslow) ([15]; long application (5 seconds) of 1000 μM glycine, 50 μM glutamate, antagonist 0.3 μM): 124 ± 12 ms
